Results as given in ChEMBL document CHEMBL5058577, “EUbOPEN Chemogenomics Library 2 (Multiplex)” (2022).

Test system: Fibroblast
Assay: Multiplex assay against human fibroblast
Type: toxicity, cell-based
In short: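 Hoechst33342, BioTracker Green Microtubule Cytoskeleton Dye, MitoTracker Red and Annexin V Alexa Fluor 680 were added to live cells at seeding, and imaging on a CQ1 microscope at 37°C and 5% CO2 followed compound addition. Gating by CellPathfinder machine learning separated cells into Hoechst high-intensity objects or normal cells, then normal cells into healthy, pyknosed or fragmented nuclei, then pyknosed cells into mitotic or apoptotic. Per cents of healthy-nucleus cells are reported for the tubulin, mitochondrial-mass and membrane-permeability phenotypes.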

[1] = 12 h, 1 µM, compound concentration 1 uM, replicate 1
[2] = 12 h, 1 µM, compound concentration 1 uM, replicate 2
[3] = 12 h, 10 µM, compound concentration 10 uM, replicate 1
[4] = 12 h, 10 µM, compound concentration 10 uM, replicate 2
[5] = 24 h, 1 µM, compound concentration 1 uM, replicate 1
[6] = 24 h, 1 µM, compound concentration 1 uM, replicate 2
[7] = 24 h, 10 µM, compound concentration 10 uM, replicate 1
[8] = 24 h, 10 µM, compound concentration 10 uM, replicate 2
[9] = 48 h, 1 µM, compound concentration 1 uM, replicate 1
[10] = 48 h, 1 µM, compound concentration 1 uM, replicate 2
[11] = 48 h, 10 µM, compound concentration 10 uM, replicate 1
[12] = 48 h, 10 µM, compound concentration 10 uM, replicate 2

## Cc1noc(-c2ccc(-c3ccc(CC(=O)O)cc3)cc2)c1NC(=O)O[C@H](C)c1ccccc1Cl
[1]
  Population Apoptotic (%): 22%
  Population Fragmented Nuclei (%): 14%
  Population Healthy Nuclei (%): 77%
  Population Hoechst High Intensity Objects (%): 0%
  Population Membrane Permeable-Phenotype (%): 0%
  Population Mitochondria Different-Phenotype (%): 1%
  Population Mitotic Cells (%): 77%
  Population Normal (%): 100%
  Population Pyknosed Nuclei (%): 8%
  Population Tubulin-Different-Phenotype (%): 10%
  Total Cell Count: 106
[2]
  Population Apoptotic (%): 58%
  Population Fragmented Nuclei (%): 21%
  Population Healthy Nuclei (%): 60%
  Population Hoechst High Intensity Objects (%): 5%
  Population Membrane Permeable-Phenotype (%): 5%
  Population Mitochondria Different-Phenotype (%): 2%
  Population Mitotic Cells (%): 41%
  Population Normal (%): 95%
  Population Pyknosed Nuclei (%): 18%
  Population Tubulin-Different-Phenotype (%): 26%
  Total Cell Count: 140
[3]
  Population Apoptotic (%): 40%
  Population Fragmented Nuclei (%): 20%
  Population Healthy Nuclei (%): 62%
  Population Hoechst High Intensity Objects (%): 1%
  Population Membrane Permeable-Phenotype (%): 1%
  Population Mitochondria Different-Phenotype (%): 6%
  Population Mitotic Cells (%): 60%
  Population Normal (%): 98%
  Population Pyknosed Nuclei (%): 17%
  Population Tubulin-Different-Phenotype (%): 31%
  Total Cell Count: 119
[4]
  Population Apoptotic (%): 29%
  Population Fragmented Nuclei (%): 17%
  Population Healthy Nuclei (%): 45%
  Population Hoechst High Intensity Objects (%): 6%
  Population Membrane Permeable-Phenotype (%): 2%
  Population Mitochondria Different-Phenotype (%): 10%
  Population Mitotic Cells (%): 70%
  Population Normal (%): 93%
  Population Pyknosed Nuclei (%): 36%
  Population Tubulin-Different-Phenotype (%): 57%
  Total Cell Count: 90
[5]
  Population Apoptotic (%): 20%
  Population Fragmented Nuclei (%): 16%
  Population Healthy Nuclei (%): 78%
  Population Hoechst High Intensity Objects (%): 0%
  Population Membrane Permeable-Phenotype (%): 0%
  Population Mitochondria Different-Phenotype (%): 1%
  Population Mitotic Cells (%): 80%
  Population Normal (%): 100%
  Population Pyknosed Nuclei (%): 4%
  Population Tubulin-Different-Phenotype (%): 10%
  Total Cell Count: 102
[6]
  Population Apoptotic (%): 52%
  Population Fragmented Nuclei (%): 30%
  Population Healthy Nuclei (%): 57%
  Population Hoechst High Intensity Objects (%): 2%
  Population Membrane Permeable-Phenotype (%): 1%
  Population Mitochondria Different-Phenotype (%): 7%
  Population Mitotic Cells (%): 47%
  Population Normal (%): 97%
  Population Pyknosed Nuclei (%): 12%
  Population Tubulin-Different-Phenotype (%): 28%
  Total Cell Count: 161
[7]
  Population Apoptotic (%): 50%
  Population Fragmented Nuclei (%): 20%
  Population Healthy Nuclei (%): 68%
  Population Hoechst High Intensity Objects (%): 1%
  Population Membrane Permeable-Phenotype (%): 0%
  Population Mitochondria Different-Phenotype (%): 7%
  Population Mitotic Cells (%): 50%
  Population Normal (%): 98%
  Population Pyknosed Nuclei (%): 11%
  Population Tubulin-Different-Phenotype (%): 29%
  Total Cell Count: 122
[8]
  Population Apoptotic (%): 32%
  Population Fragmented Nuclei (%): 26%
  Population Healthy Nuclei (%): 41%
  Population Mitochondria Different-Phenotype (%): 10%
  Population Mitotic Cells (%): 67%
  Population Pyknosed Nuclei (%): 31%
  Population Tubulin-Different-Phenotype (%): 65%
  Total Cell Count: 98
[9]
  Population Apoptotic (%): 44%
  Population Fragmented Nuclei (%): 18%
  Population Healthy Nuclei (%): 73%
  Population Hoechst High Intensity Objects (%): 1%
  Population Membrane Permeable-Phenotype (%): 1%
  Population Mitochondria Different-Phenotype (%): 1%
  Population Mitotic Cells (%): 55%
  Population Normal (%): 98%
  Population Pyknosed Nuclei (%): 8%
  Population Tubulin-Different-Phenotype (%): 16%
  Total Cell Count: 112
[10]
  Population Apoptotic (%): 60%
  Population Fragmented Nuclei (%): 35%
  Population Healthy Nuclei (%): 55%
  Population Hoechst High Intensity Objects (%): 2%
  Population Membrane Permeable-Phenotype (%): 5%
  Population Mitochondria Different-Phenotype (%): 3%
  Population Mitotic Cells (%): 40%
  Population Normal (%): 97%
  Population Tubulin-Different-Phenotype (%): 25%
  Total Cell Count: 171
[11]
  Population Apoptotic (%): 23%
  Population Fragmented Nuclei (%): 30%
  Population Healthy Nuclei (%): 55%
  Population Hoechst High Intensity Objects (%): 4%
  Population Membrane Permeable-Phenotype (%): 2%
  Population Mitochondria Different-Phenotype (%): 4%
  Population Mitotic Cells (%): 76%
  Population Normal (%): 95%
  Population Pyknosed Nuclei (%): 13%
  Population Tubulin-Different-Phenotype (%): 35%
  Total Cell Count: 133
[12]
  Population Apoptotic (%): 39%
  Population Fragmented Nuclei (%): 40%
  Population Healthy Nuclei (%): 37%
  Population Hoechst High Intensity Objects (%): 2%
  Population Membrane Permeable-Phenotype (%): 0%
  Population Mitochondria Different-Phenotype (%): 10%
  Population Mitotic Cells (%): 60%
  Population Normal (%): 97%
  Population Pyknosed Nuclei (%): 22%
  Population Tubulin-Different-Phenotype (%): 69%
  Total Cell Count: 107
